Assays:
[1] = test system: HT-29; assay: Cytotoxicity against human HT-29 cells assessed as cell viability at 10 uM measured after 48 hrs by WST-1 assay relative to control; type: functional; settings: read-out: Activity
How it was run: (§1)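 Ten-line human panel (9 cancer, 1 non-cancerous). Cells were seeded at a pre-established optimal density (500–30 × 10³ per well) and settled overnight. Compounds came from 10 mM DMSO stocks and were tested at two concentrations. WST-1 readout followed the manufacturer's protocol at the end of cultivation. Viability is expressed as % of untreated control cells, mean of three independent experiments.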

[2] = test system: MCF7; assay: Cytotoxicity against human MCF7 cells assessed as cell viability at 10 uM measured after 48 hrs by WST-1 assay relative to control; type: functional; settings: read-out: Activity; how it was run: as §1
[3] = test system: Mus musculus; assay: Radioprotective activity in C57Bl/6 mouse assessed as median survival time at 100 mg/kg, ip administered 5 min prior to gamma-irradation at 8.5 Gy and measured after 30 days (reference value: 12 days); type: functional
[4] = test system: A2780; assay: Cytotoxicity against human A2780 cells assessed as cell viability at 10 uM measured after 48 hrs by WST-1 assay relative to control; type: functional; settings: read-out: Activity; how it was run: as §1
[5] = test system: PANC-1; assay: Cytotoxicity against human PANC-1 cells assessed as cell viability at 10 uM measured after 48 hrs by WST-1 assay relative to control; type: functional; settings: read-out: Activity; how it was run: as §1
[6] = test system: HeLa; assay: Cytotoxicity against human HeLa cells assessed as cell viability at 10 uM measured after 48 hrs by WST-1 assay relative to control; type: functional; settings: read-out: Activity; how it was run: as §1
[7] = test system: A2780; assay: Cytotoxicity against human A2780 cells assessed as cell viability at 100 uM measured after 48 hrs by WST-1 assay relative to control; type: functional; settings: read-out: Activity; how it was run: as §1
[8] = Toxicity in C57Bl/6 mouse assessed as average body weight at 100 mg/kg, ip and measured immediately (reference value: 26.3 +/- 2.4 g); type: organism-based; settings: in vivo
[9] = test system: A549; assay: Cytotoxicity against human A549 cells assessed as maximum tolerated concentration incubated for 24 hrs by MTT assay; type: functional
How it was run: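 A-549 cells in DMEM with 10% FBS and 1% penicillin-streptomycin, left to attach overnight. Compounds made up in PBS, serially diluted in DMEM, incubated 24 h, then viability read by MTT reduction against untreated controls on each plate. MTC taken as the highest concentration showing no significant difference from non-treated control (t-test).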

[10] = test system: MCF7; assay: Cytotoxicity against human MCF7 cells assessed as cell viability at 100 uM measured after 48 hrs by WST-1 assay relative to control; type: functional; settings: read-out: Activity; how it was run: as §1
[11] = Toxicity in C57Bl/6 mouse assessed as mouth death at 100 mg/kg, ip measured after 30 days; type: organism-based; settings: in vivo, 720 h, time 30 day
How it was run: (§2)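 Safety in C57Bl/6 mice (27 ± 3 g) given a single 100 mg/kg i.p. injection without irradiation. Deaths, adverse effects and body weight followed over 30 days against an untreated control group. Weight reported as change from day 0.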

[12] = test system: MOLT-4; assay: Cytotoxicity against human MOLT-4 cells assessed as cell viability at 10 uM measured after 48 hrs by WST-1 assay relative to control; type: functional; settings: read-out: Activity; how it was run: as §1
[13] = test system: A549; assay: Cytotoxicity against human A549 cells assessed as reduction in cell viability incubated for 24 hrs by MTT assay; type: functional, cell-based; settings: A549, 24 h
How it was run: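 A-549 cells in DMEM with 10% FBS and 1% penicillin-streptomycin were attached overnight. Compounds were prepared in PBS and serially diluted in DMEM, then incubated 24 h. Viability was read by colorimetric MTT reduction against an untreated control on each plate (100%). IC50 came from four-parameter nonlinear regression of the log concentration-response curve, mean ± SEM. MTC is the highest concentration not differing from control (t-test).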

[14] = test system: Jurkat; assay: Cytotoxicity against human Jurkat cells assessed as cell viability at 10 uM measured after 48 hrs by WST-1 assay relative to control; type: functional; settings: read-out: Activity; how it was run: as §1
[15] = test system: HT-29; assay: Cytotoxicity against human HT-29 cells assessed as cell viability at 100 uM measured after 48 hrs by WST-1 assay relative to control; type: functional; settings: read-out: Activity; how it was run: as §1
[16] = test system: Jurkat; assay: Cytotoxicity against human Jurkat cells assessed as cell viability at 100 uM measured after 48 hrs by WST-1 assay relative to control; type: functional; settings: read-out: Activity; how it was run: as §1
[17] = test system: MOLT-4; assay: Cytotoxicity against human MOLT-4 cells assessed as cell viability at 100 uM measured after 48 hrs by WST-1 assay relative to control; type: functional; settings: read-out: Activity; how it was run: as §1
[18] = test system: HeLa; assay: Cytotoxicity against human HeLa cells assessed as cell viability at 100 uM measured after 48 hrs by WST-1 assay relative to control; type: functional; settings: read-out: Activity; how it was run: as §1
[19] = test system: MOLT-4; assay: Radioprotective activity against gamma irradiation-induced apoptosis in human MOLT-4 cells assessed as viable cells at 100 uM pretreated with compound for 1 hr followed by gamma irradiation and measured after 24 hrs by annexinV/propidium iodide staining based flow cytometry (reference value: 40 %); type: functional; settings: MOLT-4, light or radiation study, time 25 hrs, read-out: Activity
[20] = Toxicity in C57Bl/6 mouse assessed as adverse effects at 100 mg/kg, ip measured after 30 days; type: organism-based; settings: in vivo, 720 h, time 30 day; how it was run: as §2
[21] = test system: SAOS-2; assay: Cytotoxicity against human SAOS-2 cells assessed as cell viability at 10 uM measured after 48 hrs by WST-1 assay relative to control; type: functional; settings: read-out: Activity; how it was run: as §1
[22] = test system: A549; assay: Cytotoxicity against human A549 cells assessed as cell viability at 10 uM measured after 48 hrs by WST-1 assay relative to control; type: functional; settings: read-out: Activity; how it was run: as §1
[23] = test system: SAOS-2; assay: Cytotoxicity against human SAOS-2 cells assessed as cell viability at 100 uM measured after 48 hrs by WST-1 assay relative to control; type: functional; settings: read-out: Activity; how it was run: as §1
[24] = test system: PANC-1; assay: Cytotoxicity against human PANC-1 cells assessed as cell viability at 100 uM measured after 48 hrs by WST-1 assay relative to control; type: functional; settings: read-out: Activity; how it was run: as §1
[25] = test system: Mus musculus; assay: Radioprotective activity in C57Bl/6 mouse assessed as average body weight at 100 mg/kg, ip administered 5 min prior to gamma-irradation at 8.5 Gy and measured immediately (reference value: 25.4 +/- 2.6 g); type: functional
[26] = Toxicity in C57Bl/6 mouse assessed as average body weight at 100 mg/kg, ip measured after 30 days (reference value: 27 +/ 3.2 g); type: organism-based; settings: in vivo, 720 h, time 30 day
[27] = Cytotoxicity against human MRC5 cells assessed as cell viability at 100 uM measured after 48 hrs by WST-1 assay relative to control; type: cell-based; settings: read-out: Activity; how it was run: as §1
[28] = test system: A549; assay: Cytotoxicity against human A549 cells assessed as cell viability at 100 uM measured after 48 hrs by WST-1 assay relative to control; type: functional; settings: read-out: Activity; how it was run: as §1
[29] = Toxicity in C57Bl/6 mouse assessed as change in body weight at 100 mg/kg, ip measured after 30 days (reference value: 103 +/- 12 %); type: organism-based; settings: in vivo, 720 h, time 30 day
[30] = test system: Mus musculus; assay: Radioprotective activity in C57Bl/6 mouse assessed as body weight gain at 100 mg/kg, ip administered 5 min prior to gamma-irradation at 8.5 Gy measured after 30 days relative to control; type: functional
[31] = test system: Mus musculus; assay: Radioprotective activity in C57Bl/6 mouse assessed as average body weight at 100 mg/kg, ip administered 5 min prior to gamma-irradation at 8.5 Gy and measured after 30 days; type: functional
[32] = Cytotoxicity against human MRC5 cells assessed as cell viability at 10 uM measured after 48 hrs by WST-1 assay relative to control; type: cell-based; settings: read-out: Activity; how it was run: as §1

Row | Compound | viability at 10 µM [1] [%] | viability at 10 µM [2] [%] | viability at 10 µM [4] [%] | viability at 10 µM [5] [%] | viability at 10 µM [6] [%] | viability at 100 µM [7] [%] | MTD [9] [mM] | viability at 100 µM [10] [%] | viability at 10 µM [12] [%] | IC50 [13] [µM] | viability at 10 µM [14] [%] | viability at 100 µM [15] [%] | viability at 100 µM [16] [%] | viability at 100 µM [17] [%] | viability at 100 µM [18] [%] | viability at 100 µM [19] [%] | viability at 10 µM [21] [%] | viability at 10 µM [22] [%] | viability at 100 µM [23] [%] | viability at 100 µM [24] [%] | also measured
1 | COc1cccc(OC)c1OCC(O)CN1CCN(CCO)CC1 (configuration not stated) | 102 | 101 | 95 | 104 | 101 | 83 | 1.56 | 90 | 105 | 7810 | 110 | 141 | 84 | 76 | 94 | 61 | 106 | 97 | 82 | 115 | MST [3]: 12 days; Activity [8]: 27 g; Activity [11]: Non-Toxic; Activity [20]: Non-Toxic; Activity [25]: 27.3 g; Activity [26]: 27.6 g; viability at 48 h, 100 µM [27]: 115%; viability at 100 µM [28]: 99%; Activity [29]: 102%; Activity [30]: 109%; Activity [31]: 27.7 g
2 | Cc1ccc(C(C)C)c(OCC(O)CN2CCN(CCO)CC2)c1 (configuration not stated) | 93 | 100 | 100 | 91 | 105 | 90 | 0.16 | 85 | 87 | 360 | 97 | 64 | 98 | 90 | 132 | 58 | 93 | 90 | 109 | 125 | viability at 48 h, 10 µM [32]: 102%; viability at 48 h, 100 µM [27]: 90%; viability at 100 µM [28]: 114%
3 | Cc1ccc(OCC(O)CN2CCN(CCO)CC2)cc1 (configuration not stated) | 98 | 107 | 97 | 102 | 100 | 94 | 0.29 | 100 | 103 | 2430 | 101 | 107 | 97 | 103 | 101 | 58 | 102 | 106 | 83 | 99 | viability at 48 h, 10 µM [32]: 112%; viability at 48 h, 100 µM [27]: 100%; viability at 100 µM [28]: 110%

— ChEMBL document CHEMBL4706495, “A novel class of small molecule inhibitors with radioprotective properties” (Eur J Med Chem, 2020)
